Source: ChEMBL document CHEMBL3864137, “Design, Synthesis, and Pharmacological Evaluation of 2-(2,5-Dimethyl-5,6,7,8-tetrahydroquinolin-8-yl)-N-aryl Propanamides as Novel Smoothened (Smo) Antagonists” (J Med Chem, 2016)
pIC50: −log10 of the molar value. Calls of active or inactive are those of the source. No cut-off for these calls is given here.

Tests used:
Protein smoothened = Protein smoothened (Mus musculus, UniProt P56726); assay: Inhibition of Smo-mediated Hh signalling pathway in mouse Shh Light2 cells by Gli-luciferase reporter gene assay; type: cell-based
Outline: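 Light II cells (NIH-3T3 stably carrying a Gli-responsive firefly luciferase reporter plus a Renilla luciferase vector), seeded in 96-well plates and treated. Firefly/Renilla activity in the lysates read by dual luciferase assay on a luminometer. IC50 is the mean ± SD of three separate experiments.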

Medulloblastoma cell = assay: Antiproliferative activity against mouse medulloblastoma cells isolated from Ptch+/- p53-/- mouse measured after 72 hrs by MTS assay; type: functional
Outline: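 Medulloblastoma cells from Ptch+/-;p53-/- allografts in nude mice, minced and collagenase-digested, grown in Neurobasal A with B-27, EGF 20 ng/ml, bFGF 20 ng/ml, nonessential amino acids and N-acetyl cysteine 60 µg/ml. Seeded in 96-well plates, treated 72 h, viability read by MTS; mean ± SD.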

[1] = molecular target: Protein smoothened (Homo sapiens) (UniProt Q99835); assay: Antagonist activity at wild-type Smo (unknown origin) expressed in mouse Shh Light2 cells assessed as suppression of Gli-mRNA expression measured after 36 hrs by dual luciferase reporter gene assay; type: cell-based; conditions: in the assay text read “Gli-luciferase activity” for “Gli-mRNA expression”
Outline: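 Light II cells transfected with wild-type Smo plasmid to drive Gli-luciferase, exposed to compound for 36 h, then harvested for dual luciferase reporter assay. Mean ± SD.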

LS174T = assay: Inhibition of PGE2-stimulated TCF/LEF transactivation in human LS174T cells at 20 uM measured after 6 hrs by dual luciferase reporter gene assay; type: cell-based
Outline: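 LS174T cells stimulated with PGE2 and treated for 6 h, then lysed for dual luciferase reporter analysis of TCF/LEF activity. Mean ± SD.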

HEK293 = assay: Inhibition of TNF-alpha stimulated NFkappaB transactivation in HEK293 cells at 20 uM measured after 24 hrs by dual luciferase reporter gene assay; type: cell-based; conditions: Homo sapiens
Outline: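 HEK293 cells stimulated with TNF-α and treated for 24 h, then lysed for dual luciferase reporter analysis of NF-κB activity. Mean ± SD.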

[2] = molecular target: Voltage-gated inwardly rectifying potassium channel KCNH2 (Homo sapiens, UniProt Q12809); assay: Inhibition of human ERG
[3] = Cytotoxicity against human KB cells; type: toxicity, cell-based

Chain of Protein smoothened (P56726 whole entry): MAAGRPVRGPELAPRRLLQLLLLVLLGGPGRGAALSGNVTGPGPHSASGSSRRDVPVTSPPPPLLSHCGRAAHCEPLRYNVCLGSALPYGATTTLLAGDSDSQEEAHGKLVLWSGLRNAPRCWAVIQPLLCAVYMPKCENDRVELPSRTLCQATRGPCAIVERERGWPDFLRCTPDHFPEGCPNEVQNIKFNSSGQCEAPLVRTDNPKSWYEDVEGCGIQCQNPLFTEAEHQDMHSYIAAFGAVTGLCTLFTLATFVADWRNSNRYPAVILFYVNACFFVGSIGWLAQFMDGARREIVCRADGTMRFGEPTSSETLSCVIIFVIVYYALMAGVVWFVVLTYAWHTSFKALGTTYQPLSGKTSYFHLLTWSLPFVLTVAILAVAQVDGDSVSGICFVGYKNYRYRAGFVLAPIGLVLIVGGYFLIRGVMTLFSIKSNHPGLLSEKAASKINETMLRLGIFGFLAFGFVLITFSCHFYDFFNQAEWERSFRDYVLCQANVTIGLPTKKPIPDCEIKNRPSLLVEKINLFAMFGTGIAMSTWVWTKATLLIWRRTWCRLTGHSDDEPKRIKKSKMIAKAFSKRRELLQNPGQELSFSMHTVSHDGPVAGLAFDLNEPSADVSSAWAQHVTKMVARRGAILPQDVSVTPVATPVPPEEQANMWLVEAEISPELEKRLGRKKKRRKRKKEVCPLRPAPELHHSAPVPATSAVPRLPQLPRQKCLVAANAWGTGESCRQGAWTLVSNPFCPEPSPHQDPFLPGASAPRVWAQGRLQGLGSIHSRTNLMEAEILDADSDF
Chain of Protein smoothened (Homo sapiens) (Q99835 whole entry): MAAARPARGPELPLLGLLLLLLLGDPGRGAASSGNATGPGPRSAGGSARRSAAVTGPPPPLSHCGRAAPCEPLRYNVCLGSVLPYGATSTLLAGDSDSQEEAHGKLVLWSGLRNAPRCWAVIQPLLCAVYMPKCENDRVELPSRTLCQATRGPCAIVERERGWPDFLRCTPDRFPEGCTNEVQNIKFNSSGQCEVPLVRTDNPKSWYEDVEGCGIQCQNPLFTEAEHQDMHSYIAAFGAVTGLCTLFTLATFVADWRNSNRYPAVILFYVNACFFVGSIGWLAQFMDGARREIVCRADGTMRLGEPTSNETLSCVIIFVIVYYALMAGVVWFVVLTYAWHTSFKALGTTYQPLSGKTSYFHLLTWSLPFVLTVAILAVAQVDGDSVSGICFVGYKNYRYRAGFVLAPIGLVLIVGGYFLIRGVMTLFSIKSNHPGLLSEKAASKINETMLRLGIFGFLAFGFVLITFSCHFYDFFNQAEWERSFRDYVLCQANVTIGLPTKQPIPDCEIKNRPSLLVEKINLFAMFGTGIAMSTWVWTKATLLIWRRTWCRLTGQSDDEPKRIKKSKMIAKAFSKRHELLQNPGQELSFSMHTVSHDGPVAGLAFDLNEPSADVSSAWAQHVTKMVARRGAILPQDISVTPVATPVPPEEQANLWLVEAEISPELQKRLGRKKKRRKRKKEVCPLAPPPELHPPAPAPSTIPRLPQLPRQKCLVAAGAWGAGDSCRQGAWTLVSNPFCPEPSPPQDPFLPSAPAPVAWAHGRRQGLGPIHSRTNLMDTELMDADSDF
Chain of Voltage-gated inwardly rectifying potassium channel KCNH2 (Q12809 whole entry): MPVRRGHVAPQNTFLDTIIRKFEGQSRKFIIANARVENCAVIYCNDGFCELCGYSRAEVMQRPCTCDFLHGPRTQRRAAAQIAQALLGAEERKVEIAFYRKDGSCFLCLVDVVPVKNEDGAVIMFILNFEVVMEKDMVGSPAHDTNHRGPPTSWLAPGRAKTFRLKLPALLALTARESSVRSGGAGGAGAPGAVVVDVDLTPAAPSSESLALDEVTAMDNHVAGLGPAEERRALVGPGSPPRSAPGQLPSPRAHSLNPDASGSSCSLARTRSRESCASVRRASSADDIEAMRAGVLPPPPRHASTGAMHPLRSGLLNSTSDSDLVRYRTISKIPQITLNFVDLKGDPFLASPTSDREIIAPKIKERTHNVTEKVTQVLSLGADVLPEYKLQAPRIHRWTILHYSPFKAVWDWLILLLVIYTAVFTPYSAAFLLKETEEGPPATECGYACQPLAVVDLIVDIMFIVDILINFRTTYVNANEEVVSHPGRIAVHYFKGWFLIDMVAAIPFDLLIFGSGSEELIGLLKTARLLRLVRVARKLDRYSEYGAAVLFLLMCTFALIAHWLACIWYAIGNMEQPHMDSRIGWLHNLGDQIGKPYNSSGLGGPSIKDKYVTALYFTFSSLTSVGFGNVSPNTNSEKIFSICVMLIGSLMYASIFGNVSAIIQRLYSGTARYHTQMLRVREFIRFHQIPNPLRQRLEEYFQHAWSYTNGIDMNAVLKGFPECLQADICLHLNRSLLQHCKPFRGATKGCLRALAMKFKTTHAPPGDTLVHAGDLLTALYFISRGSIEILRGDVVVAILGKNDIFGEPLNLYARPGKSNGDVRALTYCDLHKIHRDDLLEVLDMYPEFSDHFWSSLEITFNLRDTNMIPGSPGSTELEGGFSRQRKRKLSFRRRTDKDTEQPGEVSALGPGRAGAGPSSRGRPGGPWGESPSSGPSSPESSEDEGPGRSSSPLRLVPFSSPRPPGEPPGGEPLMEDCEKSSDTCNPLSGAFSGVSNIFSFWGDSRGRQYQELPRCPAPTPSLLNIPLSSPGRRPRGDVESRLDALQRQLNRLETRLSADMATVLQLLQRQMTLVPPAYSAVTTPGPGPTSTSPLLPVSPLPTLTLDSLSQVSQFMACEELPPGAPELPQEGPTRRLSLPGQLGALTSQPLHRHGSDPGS

Row | SMILES | pIC50 (Protein smoothened) | other results
1 | CS(=O)(=O)c1ccc(C(=O)Nc2ccc(Cl)c(-c3ccccn3)c2)c(Cl)c1 |  | Activity (Medulloblastoma cell): Dose-dependent effect; inhibition [1]: Dose-dependent effect
2 | CC(=O)Nc1nc2c(s1)C[C@@H]1[C@H](C2)[C@H]([C@@H](C)C(=O)Nc2ccc(Cl)c(-c3ccccn3)c2)CC[C@H]1C | < 6.00 | 
3 | O=S(=O)(NCCNC/C=C/c1ccc(Br)cc1)c1cccc2cnccc12 |  | inhibition (LS174T): Active
4 | C[C@@H]1CC[C@@H]2[C@]34OO[C@](C)(CC[C@@H]13)OC4O[C@]2(C)C(=O)Nc1ccc(Cl)c(-c2ccccn2)c1 (some centres undefined) | 6.74 | 
5 | Cc1ccc(S(=O)(=O)/C=C/C#N)cc1 |  | inhibition (HEK293): Active
6 | C[C@@H]1CC[C@@H]([C@@H](C)C(=O)Nc2ccc(Cl)c(-c3ccccn3)c2)C2=CC(=O)CC[C@H]21 | < 6.00 | 
7 | Cc1ccc2c(n1)[C@H]([C@@H](C)C(=O)Nc1ccc(Cl)c(-c3ccc(N4C[C@@H](C)O[C@@H](C)C4)cn3)c1)CC[C@H]2C | < 6.00 | 

Continued, in another order:

Row | pIC50 (Protein smoothened) | SMILES | other results
8 | 6.00 | Cc1ccc2c(n1)[C@H]([C@@H](C)C(=O)Nc1cccc(-c3ccc(OC(F)(F)F)cc3)c1C)CC[C@H]2C | 
9 | 6.74 | C[C@H]1[C@@H](CC(=O)Nc2ccc(Cl)c(-c3ccccn3)c2)O[C@@H]2O[C@@]3(C)CC[C@H]4[C@H](C)CC[C@@H]1[C@@]24O3 | 
10 | 6.54 | C[C@@H]1CC[C@@H]([C@@H](C)C(=O)Nc2ccc(Cl)c(-c3ccccn3)c2)[C@H]2CC(=O)CC[C@H]21 | 
11 | 6.49 | C[C@@H]1CC[C@@H]([C@@H](C)C(=O)Nc2ccc(Cl)c(-c3ccccn3)c2)[C@H]2Cc3c(cnn3-c3ccccc3)C[C@H]21 | 
12 | 6.57 | COC(=O)[C@H](C)c1ccc(C)c2ccc(C(=O)Nc3ccc(Cl)c(-c4ccccn4)c3)nc12 | 
13 | < 6.00 | Cc1ccc2c(n1)[C@H]([C@@H](C)C(=O)Nc1ccc(Cl)c(-c3noc(C)n3)c1)CC[C@H]2C | 
14 | 6.81 | C[C@@H]1CC[C@@H]([C@@H](C)C(=O)Nc2ccc(Cl)c(-c3ccccn3)c2)c2nc(CN3CCOCC3)ccc21 | pIC50 [2]: 5.48; pIC50 [3]: < 4.70
15 | 6.23 | Cc1ccc2c(n1)[C@H]([C@@H](C)C(=O)Nc1ccc(Cl)c(-c3nnc(-c4ccnn4C)o3)c1)CC[C@H]2C | 
16 | 6.32 | C[C@@H]1CC[C@@H]([C@@H](C)C(=O)Nc2ccc(Cl)c(-c3ccccn3)c2)[C@H]2Cc3c(c4ccccc4n3C)C[C@H]21 | 
